Laboratory results taken from ChEMBL document CHEMBL4229389, “Synthesis and biological evaluation of clovamide analogues as potent anti-neuroinflammatory agents in vitro and in vivo” (Eur J Med Chem, 2018).
Activity calls are given as the source filed them. The rule behind the calls is not given here.

What was measured:
[1] = tested on: BV-2; test: Anti-neuroinflammatory activity in […] assessed as reduction in LPS-induced NO production at 10 uM preincubated for 4 hrs followed by LPS stimulation for 24 hrs by Griess assay relative to control; format: functional; conditions: for inhibition at 10 µM: Mus musculus
Method in brief: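 Mouse microglial BV-2 cells in DMEM with 10% FBS. Pretreated at 10 µM for 4 h, then LPS 500 ng/mL for 24 h. Nitrite in supernatant measured with Griess reagent at 540 nm. Means ± S.E.M., n=3.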

[2] = target: Nitric oxide synthase, inducible (Mus musculus) (UniProt P29477); test: Inhibition of LPS-induced iNOS in mouse BV2 cells after 4 hrs by DAF-FMDA dye-based fluorescence assay
Nitric oxide synthase, inducible (Mus musculus), sequence (P29477 whole entry, looked up): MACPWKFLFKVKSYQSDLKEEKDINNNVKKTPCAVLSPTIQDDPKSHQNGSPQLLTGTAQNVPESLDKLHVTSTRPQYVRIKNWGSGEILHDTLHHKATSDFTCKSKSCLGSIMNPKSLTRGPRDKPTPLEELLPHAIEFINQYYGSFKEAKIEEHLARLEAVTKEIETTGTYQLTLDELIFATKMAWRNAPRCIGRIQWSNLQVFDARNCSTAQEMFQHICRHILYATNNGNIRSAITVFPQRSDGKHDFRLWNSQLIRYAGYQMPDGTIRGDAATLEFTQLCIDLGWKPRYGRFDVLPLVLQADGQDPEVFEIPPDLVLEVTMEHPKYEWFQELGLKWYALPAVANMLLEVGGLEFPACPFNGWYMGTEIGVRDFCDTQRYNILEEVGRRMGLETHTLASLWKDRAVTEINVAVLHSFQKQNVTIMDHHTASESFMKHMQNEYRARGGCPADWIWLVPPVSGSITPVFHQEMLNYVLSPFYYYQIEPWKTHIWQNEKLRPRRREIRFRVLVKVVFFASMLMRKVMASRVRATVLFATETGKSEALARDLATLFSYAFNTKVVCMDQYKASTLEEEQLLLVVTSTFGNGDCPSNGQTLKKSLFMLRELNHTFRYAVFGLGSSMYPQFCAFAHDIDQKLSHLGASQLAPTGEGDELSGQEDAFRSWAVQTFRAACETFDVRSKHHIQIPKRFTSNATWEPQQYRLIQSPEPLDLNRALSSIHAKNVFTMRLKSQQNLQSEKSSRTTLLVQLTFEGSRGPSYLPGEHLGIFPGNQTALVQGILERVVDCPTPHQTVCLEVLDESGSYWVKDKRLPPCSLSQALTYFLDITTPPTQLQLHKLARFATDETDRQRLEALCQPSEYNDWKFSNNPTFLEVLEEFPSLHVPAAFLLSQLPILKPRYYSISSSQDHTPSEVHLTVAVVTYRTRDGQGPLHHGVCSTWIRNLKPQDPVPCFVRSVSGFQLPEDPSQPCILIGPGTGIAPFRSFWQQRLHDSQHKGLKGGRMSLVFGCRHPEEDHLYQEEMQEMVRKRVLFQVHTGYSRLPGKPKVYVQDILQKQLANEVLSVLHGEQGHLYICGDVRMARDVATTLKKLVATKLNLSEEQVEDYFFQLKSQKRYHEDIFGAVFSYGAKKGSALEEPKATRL

[3] = Cytotoxicity against […] assessed as reduction in cell viability after 24 hrs by MTT assay; format: cell-based, BV-2; conditions: BV2 cells
Method in brief: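 BV-2 cells at 5 × 10^3/well, grown 12 h, then exposed to 1-100 µM for 24 h. MTT at 0.5 mg/mL final for 4 h at 37 ℃. Formazan dissolved in DMSO and read at 490 nm. CC50 as mean ± S.E.M. of three experiments.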

[4] = tested on: BV-2; test: Anti-neuroinflammatory activity in […] assessed as reduction in LPS-induced NO production preincubated for 4 hrs followed by LPS stimulation for 24 hrs by Griess assay; format: functional, cell-based; conditions: Mus musculus
Method in brief: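 BV-2 cells pretreated 4 h over 0.78-100 µM (twofold series), then LPS 500 ng/mL for 24 h. Supernatant mixed 1:1 with Griess reagent, A540, against NaNO2 standard curve. IC50 by curve fitting; mean ± S.E.M. of three experiments.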

[5] = tested on: Mus musculus; test: Anti-neuroinflammatory activity in MPTP-induced C57BL/6 mouse assessed as alleviation of functional behaviour impairment at 20 mg/kg, po pre-treated daily for 7 days followed by 4 times MPTP addition at 2 hrs intervals and measured after 4 to 72 hrs post MPTP injection by rota rod test; format: organism-based
Method in brief: (§1)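 Male C57BL/6 mice, 7-8 weeks, 20-22 g, 8 per group. Pretrained 3 days on rota-rod, up to 25 rpm, to stay on 180 s. Dosed i.g. at 10 or 20 mg/kg daily for 7 days in 0.5% methylcellulose with 1% Tween 80, vehicle for controls. Then 4 i.p. MPTP injections (20 mg/kg) at 2-h intervals. Tested at 4, 24, 48 and 72 h; mean of three runs.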

[6] = target: Transcription factor p65 (Mus musculus) (UniProt Q04207); test: Inhibition of LPS-induced nuclear translocation of NF-kappaB-p65 in mouse BV2 cells at 1 to 20 uM preincubated for 2 hrs followed by LPS stimulation for 2 hrs by Western blot analysis
Transcription factor p65 (Mus musculus), sequence (Q04207 whole entry, looked up): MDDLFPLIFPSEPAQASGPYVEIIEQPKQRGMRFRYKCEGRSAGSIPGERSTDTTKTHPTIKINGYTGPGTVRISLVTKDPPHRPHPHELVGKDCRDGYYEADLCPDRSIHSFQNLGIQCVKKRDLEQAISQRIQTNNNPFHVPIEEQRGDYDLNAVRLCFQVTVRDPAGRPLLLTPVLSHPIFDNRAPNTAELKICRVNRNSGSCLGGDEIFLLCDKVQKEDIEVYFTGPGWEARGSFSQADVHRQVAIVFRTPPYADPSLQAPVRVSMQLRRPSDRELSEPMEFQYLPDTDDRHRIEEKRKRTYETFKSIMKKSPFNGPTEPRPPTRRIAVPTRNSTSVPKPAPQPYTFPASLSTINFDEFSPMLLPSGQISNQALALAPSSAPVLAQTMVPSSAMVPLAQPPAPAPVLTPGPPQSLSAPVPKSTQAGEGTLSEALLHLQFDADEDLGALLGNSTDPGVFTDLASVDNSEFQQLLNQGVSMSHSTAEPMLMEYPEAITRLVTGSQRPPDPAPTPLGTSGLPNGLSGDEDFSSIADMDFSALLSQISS

[7] = tested on: BV-2; test: Anti-neuroinflammatory activity in […] assessed as reduction in LPS-induced COX-2 expression preincubated for 2 hrs followed by LPS stimulation for 24 hrs by Western blot analysis; format: functional, cell-based
Method in brief: (§2)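 BV-2 cells at 5 × 10^5/well, pretreated at 1, 10 or 20 µM, then LPS 500 ng/mL. Lysed in RIPA with protease/phosphatase inhibitors. 30 µg protein blotted with primary antibodies 1:1000 and HRP secondary 1:5000, ECL detection. β-actin as loading control. Expressed as fold of control; at least three independent experiments, each in duplicate.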

[8] = tested on: Mus musculus; test: (§3) Anti-neuroinflammatory activity in MPTP-induced C57BL/6 mouse assessed as increase in tyrosine hydroxylase positive cells in substantia nigra at 10 to 20 mg/kg, po pre-treated daily for 7 days followed by 4 times MPTP addition at 2 hrs intervals and measured after 4 to 72 hrs post MPTP injection by DAB staining based immunohistochemistry method; format: functional, organism-based
[9] = tested on: BV-2; test: Anti-neuroinflammatory activity in […] assessed as reduction in LPS-induced IL-1beta expression preincubated for 2 hrs followed by LPS stimulation for 24 hrs by Western blot analysis; format: functional, cell-based; method in brief: as §2
[10] = tested on: Mus musculus; test: Anti-neuroinflammatory activity in MPTP-induced C57BL/6 mouse assessed as alleviation of functional behaviour impairment at 10 mg/kg, po pre-treated daily for 7 days followed by 4 times MPTP addition at 2 hrs intervals and measured after 4 to 72 hrs post MPTP injection by rota rod test; format: organism-based; method in brief: as §1
[11] = tested on: BV-2; test: Anti-neuroinflammatory activity in […] assessed as reduction in LPS-induced iNOS expression preincubated for 2 hrs followed by LPS stimulation for 24 hrs by Western blot analysis; format: functional, cell-based; method in brief: as §2
[12] = tested on: Mus musculus; test: as §3, with “striatum” for “substantia nigra”; format: functional, organism-based
[13] = tested on: Mus musculus; test: (§4) Anti-neuroinflammatory activity in MPTP-induced C57BL/6 mouse assessed as reduction in astroglial activation by measuring increase in glial fibrillary acidic protein expression in striatum at 10 to 20 mg/kg, po pre-treated daily for 7 days followed by 4 times MPTP addition at 2 hrs intervals and measured after 4 to 72 hrs post MPTP injection by DAB staining based immunohistochemistry method; format: functional, organism-based
[14] = tested on: BV-2; test: Anti-neuroinflammatory activity in […] assessed as reduction in LPS-induced TNF-alpha expression preincubated for 2 hrs followed by LPS stimulation for 24 hrs by Western blot analysis; format: functional, cell-based; method in brief: as §2
[15] = tested on: Mus musculus; test: as §4, with “substantia nigra” for “striatum”; format: functional, organism-based

## COC(=O)C[C@H](NC(=O)/C=C/c1ccc(O)cc1)C(=O)OC
[1]
  inhibition: Active

## COC(=O)CC[C@H](NC(=O)/C=C/c1ccccc1)C(=O)OC
[1]
  inhibition: Active

## O=C(/C=C/c1ccccc1)N[C@@H](Cc1ccc(O)cc1)C(=O)O
[1]
  inhibition: Active

## COC(=O)[C@H](Cc1ccc(O)cc1)NC(=O)/C=C/c1ccc(O)cc1
[1]
  inhibition: Active

## O=C(O)C[C@H](NC(=O)/C=C/c1cccc(O)c1)C(=O)O
[1]
  inhibition: Active

## COc1cc(/C=C/C(=O)N[C@@H](CCC(=O)O)C(=O)O)ccc1O
[1]
  inhibition: Active

## O=C(/C=C/c1ccccc1)N[C@@H](Cc1ccccc1)C(=O)O
[2]
  IC50: 18.9 µM
[1]
  inhibition at 10 µM: > 50%
[3]
  CC50 at 24 h: > 100 µM
[4]
  IC50: 26.4 µM

## COc1cc(/C=C/C(=O)N[C@@H](Cc2ccc(O)cc2)C(=O)O)ccc1O
[2]
  IC50: 1.01 µM
[5]
  Activity: Active
[1]
  inhibition at 10 µM: > 50%
[6]
  inhibition: Active
[3]
  CC50 at 24 h: > 100 µM
[7]
  Activity: Dose-dependent effect
[4]
  IC50: 2.67 µM
[8]
  Activity: Active
[9]
  Activity: Dose-dependent effect
[10]
  Activity: Active
[11]
  Activity: Dose-dependent effect
[12]
  Activity: Active
[13]
  Activity: Active
[14]
  Activity: Dose-dependent effect
[15]
  Activity: Active

## COC(=O)[C@H](Cc1ccccc1)NC(=O)/C=C/c1ccccc1
[1]
  inhibition: Active

## O=C(/C=C/c1cccc(O)c1)N[C@@H](Cc1ccc(O)cc1)C(=O)O
[1]
  inhibition: Active

## COC(=O)CC[C@H](NC(=O)/C=C/c1ccc(O)c(OC)c1)C(=O)OC
[1]
  inhibition: Active

## COC(=O)[C@H](Cc1ccccc1)NC(=O)/C=C/c1cccc(O)c1
[1]
  inhibition: Active

## COC(=O)[C@H](Cc1ccccc1)NC(=O)/C=C/c1ccc(O)cc1
[1]
  inhibition: Active

## O=C(/C=C/c1ccc(O)cc1)N[C@@H](Cc1ccc(O)cc1)C(=O)O
[2]
  IC50: 2.1 µM
[1]
  inhibition at 10 µM: > 50%
[3]
  CC50 at 24 h: > 100 µM
[4]
  IC50: 3.4 µM

## O=C(/C=C/c1cccc(O)c1)N[C@@H](Cc1ccccc1)C(=O)O
[2]
  IC50: 29.2 µM
[1]
  inhibition at 10 µM: > 50%
[3]
  CC50 at 24 h: > 100 µM
[4]
  IC50: 15.3 µM

## COC(=O)C[C@H](NC(=O)/C=C/c1cccc(O)c1)C(=O)OC
[1]
  inhibition: Active

## COc1cc(/C=C/C(=O)N[C@@H](Cc2ccccc2)C(=O)O)ccc1O
[2]
  IC50: 2.98 µM
[1]
  inhibition at 10 µM: > 50%
[3]
  CC50 at 24 h: > 100 µM
[4]
  IC50: 4.41 µM

## COC(=O)[C@H](Cc1ccc(O)cc1)NC(=O)/C=C/c1cccc(O)c1
[1]
  inhibition: Active

## COC(=O)[C@H](Cc1ccc(O)cc1)NC(=O)/C=C/c1ccc(O)c(OC)c1
[1]
  inhibition: Active

## O=C(O)C[C@H](NC(=O)/C=C/c1ccc(O)cc1)C(=O)O
[1]
  inhibition: Active

## O=C(/C=C/c1ccc(O)cc1)N[C@@H](Cc1ccccc1)C(=O)O
[2]
  IC50: 8.45 µM
[1]
  inhibition at 10 µM: > 50%
[3]
  CC50 at 24 h: > 100 µM
[4]
  IC50: 10.4 µM

## O=C(O)CC[C@H](NC(=O)/C=C/c1cccc(O)c1)C(=O)O
[1]
  inhibition: Active

## COC(=O)CC[C@H](NC(=O)/C=C/c1cccc(O)c1)C(=O)OC
[1]
  inhibition: Active

## COC(=O)[C@H](Cc1ccccc1)NC(=O)/C=C/c1ccc(O)c(OC)c1
[1]
  inhibition: Active

## COC(=O)[C@H](Cc1ccc(O)cc1)NC(=O)/C=C/c1ccccc1
[1]
  inhibition: Active

## O=C(O)CC[C@H](NC(=O)/C=C/c1ccccc1)C(=O)O
[1]
  inhibition: Active
